Data published in ChEMBL document CHEMBL1932986, “Synthesis and in vitro antimycobacterial activity of compounds derived from (R)- and (S)-2-amino-1-butanol - The crucial role of the configuration” (Eur J Med Chem, 2012).
In brackets after ≈: the same amount, converted by molar mass. Activity calls are given as the source filed them. The rule behind the calls is not given here.

How the values were obtained:
Bacillus subtilis [1] = assay: Antibacterial activity against Bacillus subtilis ATCC 6633 at 50 mg/ml after 24 hrs by agar diffusion test; format: functional; conditions: ATCC 6633, 24 h, read-out: DIZ
In short: (§1)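 Agar diffusion: wells in agar filled with […] DMSO solution of compound at various concentrations; diameter of clear zone around application point measured. Bacteria grown 24 h at 37 °C on nutrient agar. Compounds first screened at 50 mg/ml; those active then tested at lower concentrations. Bracketed value = lowest concentration (mg/ml) giving zone >11 mm, reported only if activity retained at ≤1.25 mg/ml.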

Staphylococcus aureus [2] = assay: Antibacterial activity against Staphylococcus aureus NRRL B 313 assessed as concentration required to produce >11 mm of zone of inhibition after 24 hrs by agar diffusion test; format: functional
In short: (§2)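 Agar diffusion: bacteria grown 24 h at 37 °C on nutrient agar. Wells in the agar are filled with […] of compound solution in DMSO at various concentrations. The diameter of the clear zone around the application point is measured. Bracketed values give the lowest concentration (mg/ml) that produces a zone >11 mm. A first screen is run at 50 mg/ml.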

Bacillus [3] = assay: Antibacterial activity against Bacillus idosus B 241 at 50 mg/ml after 24 hrs by agar diffusion test; format: functional; conditions: B 241, 24 h, read-out: DIZ; in short: as §1
Bacillus cereus [4] = assay: Antibacterial activity against Bacillus cereus ATCC 11778 at 2 mg/ml after 24 hrs by agar diffusion test; format: functional, organism-based; in short: as §1
Penicillium chrysogenum [5] = assay: Antifungal activity against Penicillium chrysogenum CECT 2802 assessed as concentration required to produce >11 mm of zone of inhibition after 72 hrs by agar diffusion test; format: functional
In short: (§3)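 Agar diffusion: yeasts grown on yeast peptone dextrose agar and fungi on potato dextrose agar. Wells are filled with […] of compound solution in DMSO at various concentrations, and the clear-zone diameter is measured. Bracketed values give the lowest concentration (mg/ml) that produces a zone >11 mm. A first screen is run at 50 mg/ml.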

Micrococcus luteus [6] = assay: Antibacterial activity against Sarcina lutea ATCC 9341 assessed as concentration required to produce >11 mm of zone of inhibition after 24 hrs by agar diffusion test; format: functional; in short: as §1
Bacillus cereus [7] = assay: Antibacterial activity against Bacillus cereus ATCC 11778 at 50 mg/ml after 24 hrs by agar diffusion test; format: functional; conditions: ATCC 11778, 24 h, read-out: DIZ; in short: as §1
Bacillus mycoides [8] = assay: Antibacterial activity against Bacillus mycoides DSMZ 274 at 2 mg/ml after 24 hrs by agar diffusion test; format: functional, organism-based; in short: as §1
Acinetobacter johnsonii [9] = assay: Antibacterial activity against Acinetobacter johnsonii ATCC 17909 at 2 mg/ml after 24 hrs by agar diffusion test; format: functional; in short: as §1
Micrococcus luteus [10] = assay: Antibacterial activity against Sarcina lutea ATCC 9341 at 50 mg/ml after 24 hrs by agar diffusion test; format: functional; conditions: ATCC 9341, 24 h, read-out: DIZ; in short: as §2
Penicillium chrysogenum [11] = assay: Antifungal activity against Penicillium chrysogenum CECT 2802 at 50 mg/ml after 72 hrs by agar diffusion test; format: functional; conditions: CECT 2802, 72 h, read-out: DIZ; in short: as §3
Candida tropicalis [12] = assay: Antifungal activity against Candida tropicalis ATCC 20336 assessed as concentration required to produce >11 mm of zone of inhibition after 72 hrs by agar diffusion test; format: functional; in short: as §3
Bacillus mycoides [13] = assay: Antibacterial activity against Bacillus mycoides DSMZ 274 at 50 mg/ml after 24 hrs by agar diffusion test; format: functional; conditions: DSMZ 274, 24 h, read-out: DIZ; in short: as §1
Bacillus subtilis [14] = assay: Antibacterial activity against Bacillus subtilis ATCC 6633 assessed as concentration required to produce >11 mm of zone of inhibition after 24 hrs by agar diffusion test; format: functional; in short: as §1
Candida tropicalis [15] = assay: Antifungal activity against Candida tropicalis ATCC 20336 at 50 mg/ml after 72 hrs by agar diffusion test; format: functional; conditions: ATCC 20336, 72 h, read-out: DIZ; in short: as §3
Acinetobacter johnsonii [16] = assay: Antibacterial activity against Acinetobacter johnsonii ATCC 17909 assessed as concentration required to produce >11 mm of zone of inhibition after 24 hrs by agar diffusion test; format: functional; in short: as §1
Micrococcus luteus [17] = assay: Antibacterial activity against Micrococcus luteus ATCC 9631 at 50 mg/ml after 24 hrs by agar diffusion test; format: functional; conditions: ATCC 9631, 24 h, read-out: DIZ; in short: as §1
Saccharomyces cerevisiae [18] = assay: Antifungal activity against Saccharomyces cerevisiae ATCC 9763 at 50 mg/ml after 72 hrs by agar diffusion test; format: functional; conditions: ATCC 9763, 72 h, read-out: DIZ; in short: as §3
Staphylococcus aureus [19] = assay: Antibacterial activity against Staphylococcus aureus NRRL B 313 at 50 mg/ml after 24 hrs by agar diffusion test; format: functional; conditions: NRRL B 313, 24 h, read-out: DIZ; in short: as §2
Bacillus [20] = assay: Antibacterial activity against Bacillus idosus B 241 at 2 mg/ml after 24 hrs by agar diffusion test; format: functional, organism-based; in short: as §1
Acinetobacter johnsonii [21] = assay: Antibacterial activity against Acinetobacter johnsonii ATCC 17909 at 50 mg/ml after 24 hrs by agar diffusion test; format: functional; conditions: ATCC 17909, 24 h, read-out: DIZ; in short: as §1
Micrococcus luteus [22] = assay: Antibacterial activity against Sarcina lutea ATCC 9341 at 2 mg/ml after 24 hrs by agar diffusion test; format: functional, organism-based; in short: as §1
Priestia megaterium [23] = assay: Antibacterial activity against Bacillus megaterium NRRL 1353895 at 50 mg/ml after 24 hrs by agar diffusion test; format: functional; conditions: NRRL 1353895, 24 h, read-out: DIZ; in short: as §1
Escherichia coli [24] = assay: Antibacterial activity against Escherichia coli ATCC 8739 at 2 mg/ml after 24 hrs by agar diffusion test; format: functional, organism-based; in short: as §1
Bacillus subtilis [25] = assay: Antibacterial activity against Bacillus subtilis ATCC 6633 at 2 mg/ml after 24 hrs by agar diffusion test; format: functional, organism-based; in short: as §1
Escherichia coli [26] = assay: Antibacterial activity against Escherichia coli ATCC 8739 assessed as concentration required to produce >11 mm of zone of inhibition after 24 hrs by agar diffusion test; format: functional; in short: as §1
Penicillium chrysogenum [27] = assay: Antifungal activity against Penicillium chrysogenum CECT 2802 at 2 mg/ml after 72 hrs by agar diffusion test; format: functional, organism-based; in short: as §3
Priestia megaterium [28] = assay: Antibacterial activity against Bacillus megaterium NRRL 1353895 at 2 mg/ml after 24 hrs by agar diffusion test; format: functional, organism-based; in short: as §1
[29] = system: Mycobacterium tuberculosis; assay: Antimycobacterial activity against Mycobacterium tuberculosis H37Rv after 45 days; format: functional
In short: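 Canetti proportion method. Compound in DMSO is added to Löwenstein–Jensen egg medium before coagulation (30 min, 85 °C), tested at three levels plus a lower one where needed. Tubes are inoculated with H37Rv at 10⁵ cells/ml and incubated 45 days at 37 °C. Colony counts versus drug-free control give percentage inhibition.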

Micrococcus luteus [30] = assay: Antibacterial activity against Micrococcus luteus ATCC 9631 at 2 mg/ml after 24 hrs by agar diffusion test; format: functional, organism-based; in short: as §1
Bacillus [31] = assay: Antibacterial activity against Bacillus idosus B 241 assessed as concentration required to produce >11 mm of zone of inhibition after 24 hrs by agar diffusion test; format: functional; in short: as §1
Candida tropicalis [32] = assay: Antifungal activity against Candida tropicalis ATCC 20336 at 2 mg/ml after 72 hrs by agar diffusion test; format: functional, organism-based; in short: as §3
Bacillus mycoides [33] = assay: Antibacterial activity against Bacillus mycoides DSMZ 274 assessed as concentration required to produce >11 mm of zone of inhibition after 24 hrs by agar diffusion test; format: functional; in short: as §1
Escherichia coli [34] = assay: Antibacterial activity against Escherichia coli ATCC 8739 at 50 mg/ml after 24 hrs by agar diffusion test; format: functional; conditions: ATCC 8739, 24 h, read-out: DIZ; in short: as §1
Micrococcus luteus [35] = assay: Antibacterial activity against Micrococcus luteus ATCC 9631 assessed as concentration required to produce >11 mm of zone of inhibition after 24 hrs by agar diffusion test; format: functional; in short: as §1
Priestia megaterium [36] = assay: Antibacterial activity against Bacillus megaterium NRRL 1353895 assessed as concentration required to produce >11 mm of zone of inhibition after 24 hrs by agar diffusion test; format: functional; in short: as §1
Saccharomyces cerevisiae [37] = assay: Antifungal activity against Saccharomyces cerevisiae ATCC 9763 at 2 mg/ml after 72 hrs by agar diffusion test; format: functional, organism-based; in short: as §3
Saccharomyces cerevisiae [38] = assay: Antifungal activity against Saccharomyces cerevisiae ATCC 9763 assessed as concentration required to produce >11 mm of zone of inhibition after 72 hrs by agar diffusion test; format: functional; in short: as §3
Staphylococcus aureus [39] = assay: Antibacterial activity against Staphylococcus aureus NRRL B 313 at 2 mg/ml after 24 hrs by agar diffusion test; format: functional, organism-based; in short: as §2
Bacillus cereus [40] = assay: Antibacterial activity against Bacillus cereus ATCC 11778 assessed as concentration required to produce >11 mm of zone of inhibition after 24 hrs by agar diffusion test; format: functional; in short: as §1

## CC[C@H](COC(C)=O)N1C(=O)C=CC1=O
Bacillus subtilis [1]
  zone of inhibition at 50000 µg/mL: 40 mm
Staphylococcus aureus [2]
  Activity: 0.06 mg/mL
Bacillus [3]
  zone of inhibition at 50000 µg/mL: 35 mm
Bacillus cereus [4]
  diameter of the inhibition zone (DIZ): inactive
Penicillium chrysogenum [5]
  Activity: 0.0125 mg/mL
Micrococcus luteus [6]
  Activity: 0.06 mg/mL
Bacillus cereus [7]
  zone of inhibition at 50000 µg/mL: 40 mm
Bacillus mycoides [8]
  diameter of the inhibition zone (DIZ): inactive
Acinetobacter johnsonii [9]
  diameter of the inhibition zone (DIZ): inactive
Micrococcus luteus [10]
  zone of inhibition at 50000 µg/mL: 38 mm
Penicillium chrysogenum [11]
  zone of inhibition at 50000 µg/mL: > 40 mm
Candida tropicalis [12]
  Activity: 0.006 mg/mL
Bacillus mycoides [13]
  zone of inhibition at 50000 µg/mL: 38 mm
Bacillus subtilis [14]
  Activity: 0.06 mg/mL
Candida tropicalis [15]
  zone of inhibition at 50000 µg/mL: > 40 mm
Acinetobacter johnsonii [16]
  Activity: 0.06 mg/mL
Micrococcus luteus [17]
  zone of inhibition at 50000 µg/mL: 38 mm
Saccharomyces cerevisiae [18]
  zone of inhibition at 50000 µg/mL: > 40 mm
Staphylococcus aureus [19]
  zone of inhibition at 50000 µg/mL: > 40 mm
Bacillus [20]
  diameter of the inhibition zone (DIZ): inactive
Acinetobacter johnsonii [21]
  zone of inhibition at 50000 µg/mL: 39 mm
Micrococcus luteus [22]
  diameter of the inhibition zone (DIZ): inactive
Priestia megaterium [23]
  zone of inhibition at 50000 µg/mL: 40 mm
Escherichia coli [24]
  diameter of the inhibition zone (DIZ): inactive
Bacillus subtilis [25]
  diameter of the inhibition zone (DIZ): inactive
Escherichia coli [26]
  Activity: 1.25 mg/mL
Penicillium chrysogenum [27]
  diameter of the inhibition zone (DIZ): inactive
Priestia megaterium [28]
  diameter of the inhibition zone (DIZ): inactive
[29]
  MIC: 23.7 µM (≈ 5 µg/mL)
Micrococcus luteus [30]
  diameter of the inhibition zone (DIZ): inactive
Bacillus [31]
  Activity: 0.06 mg/mL
Candida tropicalis [32]
  diameter of the inhibition zone (DIZ): inactive
Bacillus mycoides [33]
  Activity: 0.06 mg/mL
Escherichia coli [34]
  zone of inhibition at 50000 µg/mL: 29 mm
Micrococcus luteus [35]
  Activity: 0.3 mg/mL
Priestia megaterium [36]
  Activity: 0.06 mg/mL
Saccharomyces cerevisiae [37]
  diameter of the inhibition zone (DIZ): inactive
Saccharomyces cerevisiae [38]
  Activity: 0.006 mg/mL
Staphylococcus aureus [39]
  diameter of the inhibition zone (DIZ): inactive
Bacillus cereus [40]
  Activity: 0.0125 mg/mL
